What all share (assay type): functional
Holding throughout (conditions): for inhibition of growth at 50 µg/mL: 48 h, read-out: GI

For experiment [1], the system named is Botrytis cinerea. The experiment is described as follows: Fungicidal activity against Botryotinia fuckeliana assessed as growth inhibition at 50 ug/ml after 2 days. The gist of the method: (§1)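 Poisoned-plate mycelial growth assay. The test sample was mixed into molten potato dextrose agar in a Petri dish before it set. Fungus was inoculated and incubated at 24-26 °C. Colony spread diameter was measured after 2 days, and percent growth inhibition was calculated relative to the corresponding control plate.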

The subject of experiment [2] is Fusarium graminearum. The experiment is described as follows: Fungicidal activity against Fusarium graminearum assessed as growth inhibition at 50 ug/ml after 2 days. The method in brief: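 Mycelial growth test on potato dextrose agar (9 mL) in Petri dishes, with the plate mixed thoroughly before setting. Gibberella zeae inoculated and cultured at 24-26 °C. Colony spread diameter measured after 2 days, and growth inhibition calculated relative to the corresponding control.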

Experiment [3] deals with Botryosphaeria berengeriana. As to the kind of experiment: Fungicidal activity against Botryosphaeria berengeriana assessed as growth inhibition at 50 ug/ml after 2 days. The method in brief:
as §1

For experiment [4], the system named is Mycosphaerella arachidis. The experiment is described as follows: Fungicidal activity against Mycosphaerella arachidis assessed as growth inhibition at 50 ug/ml after 2 days. The method in brief: as §1
In experiment [5] the test system is Alternaria solani. As to the kind of experiment: Fungicidal activity against Alternaria solani assessed as growth inhibition at 50 ug/ml after 2 days. The method in brief:
as §1

As to “diethylstannanediyl dibenzo[d][1,2,3]thiadiazole-7-carboxylate”, the growth inhibition (GI) worked out at 43.2% in experiment [1]; 50% in experiment [2]; 36.7% in experiment [3]; 20.5% in experiment [4]; 32.3% in experiment [5].
The corresponding values for “dibutylstannanediyl dibenzo[d][1,2,3]thiadiazole-7-carboxylate” are 29.7%, 58.3%, 27.3%, 23.1% and 19.8%.
The corresponding values for “triphenylstannyl benzo[d][1,2,3]thiadiazole-7-carboxylate” are 91.9%, 54.8%, 97.2%, 71.8% and 92.5%.
As for `CCCC1COC(Cn2cncn2)(c2ccc(Cl)cc2Cl)O1` (stereo not given) [PROPICONAZOLE], the inhibition of growth at 50 µg/mL in experiment [1] came out at 100%; in experiment [2], 100%; in experiment [3], 100%; in experiment [4], 100%; in experiment [5], 89.2%.
With “triethylstannyl benzo[d][1,2,3]thiadiazole-7-carboxylate”, the growth inhibition (GI) in experiment [1], in experiment [2], in experiment [3], in experiment [4] and in experiment [5] was 100% each time.
As to “tributylstannyl benzo[d][1,2,3]thiadiazole-7-carboxylate”, the growth inhibition (GI) in experiment [1] amounted to 98.2%; in experiment [2] it was 92.9%; in experiment [3] it was 97.2%; in experiment [4] it was 97.4%; in experiment [5], 92.5%.
`O=C(O)c1cccc2nnsc12` [1,2,3-benzothia-diazole-7-carboxylic acid]: the inhibition of growth at 50 µg/mL was 72.1% in experiment [1]; 60.7% in experiment [2]; 40.5% in experiment [3]; 30.8% in experiment [4]; 42.4% in experiment [5].
Regarding “tricyclohexylstannyl benzo[d][1,2,3]thiadiazole-7-carboxylate”, the growth inhibition (GI) in experiment [1] came to 94.1%; in experiment [2], 50%; in experiment [3] it was 92.5%; in experiment [4], 76.7%; in experiment [5], 50%.
